Experimental data from ChEMBL document CHEMBL3994590, “In vitro activity and mode of action of distamycin analogues against African trypanosomes” (Eur J Med Chem, 2017).
Activity calls are given as the source filed them. The calls are words filed in the database; no cut-off is given here.

Legend:
[1] = tested on: Trypanosoma brucei brucei; assay: Inhibition of Trypanosoma brucei brucei recombinant trypanothione synthetase using GSH/spermididine as substrate assessed as residual activity by measuring phosphate release from ATP at 30 uM after 15 mins by Biomol Green reagent based assay relative to control
Leishmania infantum = assay: Inhibition of Leishmania infantum recombinant trypanothione synthetase using GSH/spermididine as substrate assessed as residual activity by measuring phosphate release from ATP at 30 uM after 15 mins by Biomol Green reagent based assay relative to control
Trypanosoma cruzi = assay: Inhibition of Trypanosoma cruzi recombinant trypanothione synthetase using GSH/spermididine as substrate assessed as residual activity by measuring phosphate release from ATP at 30 uM after 15 mins by Biomol Green reagent based assay relative to control
[2] = Selectivity index, ratio of EC50 for murine macrophage J774 cells to EC50 for Trypanosoma brucei brucei 427 bloodstream forms; format: toxicity; conditions: mouse; read-out: Ratio EC50
[3] = tested on: Trypanosoma brucei brucei; assay: Antitrypanosomal activity against Trypanosoma brucei brucei 427 bloodstream forms after 24 hrs by propidium iodide dye based flow cytometry; format: functional; conditions: Trypanosoma brucei, 427, 24 h
Outline: (§1)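 Bloodstream T. b. brucei 427 grown in HMI-9 with 10% FBS, penicillin/streptomycin, 37 °C, 5% CO2. Exponential-phase cells seeded at 5x10^5/mL; compounds added from DMSO stocks, 1% v/v DMSO final. […] Exposure 24 h, then diluted into PBS/1% glucose with 2 µg/mL PI and counted by flow cytometry. Viability given as % of DMSO-treated cell count.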

[4] = tested on: Trypanosoma brucei brucei; assay: Antitrypanosomal activity against Trypanosoma brucei brucei 427 bloodstream forms infected CHO-K1 cells expressing redox biosensor hGrx-roGFP2 assessed as induction of hGrx-roGFP2 oxidation at 1 mM after 1 hr by flow cytometric method; format: functional
Outline: (§2)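 Parasites induced with oxytetracycline for 24 h, then moved to 1x10^6/200 µL without inducer. Treated in triplicate for 1 h at 37 °C with 78–310 nM test compound, 1 mM menadione, 15 µM nifurtimox, 1 mM DTT or 1% DMSO. Half then given 1 mM DTT for 30 min more. PI at 2 µg/mL added; biosensor read at 488/530 nm in PI-negative cells only, as % reduction relative to DMSO.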

[5] = tested on: Trypanosoma brucei brucei; assay: (§3) Antitrypanosomal activity against Trypanosoma brucei brucei 427 bloodstream forms infected CHO-K1 cells expressing redox biosensor rxYFP assessed as induction of rxYFP oxidation at 1 mM preincubated for 1 hr followed by DTT addition measured after 30 mins by propidium iodide based flow cytometry relative to control; format: functional
Outline: (§4)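 CHO-K1 cells expressing rxYFP in DMEM with 10% FCS, given 400 µg/mL zeocin 48 h before the assay. Trypsinized cells seeded at 8x10^5/mL and treated in triplicate for 1 h at 37 °C with 1, 5 or 10 µM test compound, 1 mM menadione, H2O2 or DTT, or 1% DMSO. Some wells then given 1 mM DTT for 30 min. PI-negative cells analysed by flow cytometry (488/530 nm), as % reduction relative to DMSO.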

[6] = tested on: Trypanosoma brucei brucei; assay: (§5) Antitrypanosomal activity against Trypanosoma brucei brucei 427 bloodstream forms infected CHO-K1 cells expressing redox biosensor hGrx-roGFP2 assessed as induction of hGrx-roGFP2 oxidation at 1 mM preincubated for 1 hr followed by DTT addition measured after 30 mins by flow cytometric method; format: functional; outline: as §2
[7] = tested on: Trypanosoma brucei brucei; assay: Antitrypanosomal activity against Trypanosoma brucei brucei 427 bloodstream forms infected CHO-K1 cells expressing redox biosensor rxYFP assessed as induction of rxYFP oxidation at 1 mM after 1 hr by propidium iodide based flow cytometry relative to control; format: functional; outline: as §4
[8] = tested on: Trypanosoma brucei brucei; assay: Antitrypanosomal activity against Trypanosoma brucei brucei 427 bloodstream forms at 5 uM after 24 hrs by propidium iodide dye based flow cytometry; format: functional; conditions: for inhibition of growth at 5 µM: Trypanosoma brucei, 427, 24 h, read-out: GI; outline: as §1
[9] = tested on: Trypanosoma brucei brucei; assay: Antitrypanosomal activity against Trypanosoma brucei brucei 427 bloodstream forms at 30 uM after 24 hrs by propidium iodide dye based flow cytometry; format: functional; outline: as §1
[10] = tested on: Trypanosoma brucei brucei; assay: Antitrypanosomal activity against Trypanosoma brucei brucei 427 bloodstream forms assessed as induction of mitochondrial damage at 0.31 uM preincubated for 30 mins followed by addition of Mitotracker red CM-H2XRos further incubated for 30 mins and measured by epifluorescence microscopy; format: functional
Outline: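 Strain 427 at 1x10^6/mL treated with 0.31 µM test compound for 30 min. MitoTracker Red CM-H2XRos then added at 250 nM for 30 min more. Cells centrifuged, PBS-washed, fixed in 4% paraformaldehyde for 18 min, mounted with DAPI. Mitochondrial morphology and staining intensity compared with 1% DMSO-treated cells by fluorescence microscopy.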

[11] = tested on: Trypanosoma brucei brucei; assay: Antitrypanosomal activity against Trypanosoma brucei brucei 427 bloodstream forms assessed as induction of membrane damage at 310 nM after 1 hr by propidium iodide dye based flow cytometry; format: functional
Outline: (§6)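 Bloodstream strain 427 at 5x10^5/mL in triplicate, exposed to 310, 155 or 77.5 nM, 0.001% v/v Triton X-100, 15 µM nifurtimox or 1% v/v DMSO. Incubated 0.5, 1, 2 or 4 h, then diluted into PBS/1% glucose. PI added at 2 µg/mL just before flow cytometry. Result is % PI-positive cells, mean ± SD (n=3), with one-way ANOVA and Dunnett's test against DMSO.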

[12] = tested on: Trypanosoma brucei brucei; assay: Antitrypanosomal activity against Trypanosoma brucei brucei 427 bloodstream forms assessed as membrane damage in presence of bipyridine at 0.31 uM after 2 hr by propidium iodide staining-based flow cytometry
[13] = tested on: Trypanosoma brucei brucei; assay: (§7) Antitrypanosomal activity against Trypanosoma brucei brucei 427 bloodstream forms assessed as induction of membrane damage at 310 nM after 2 hrs by propidium iodide dye based flow cytometry relative to control; format: functional; outline: as §6
[14] = tested on: Trypanosoma brucei brucei; assay: Antitrypanosomal activity against Trypanosoma brucei brucei 427 bloodstream forms assessed as induction of membrane damage at 310 nM after 2 to 4 hrs by propidium iodide dye based flow cytometry; format: functional; outline: as §6
[15] = tested on: Trypanosoma brucei brucei; assay: Antitrypanosomal activity against Trypanosoma brucei brucei 427 bloodstream forms assessed as increase in intracellular free iron level at 3.1 uM co-incubated with DFO after 1 hr by PhenGreen SK diacetate reagent based flow cytometry; format: functional, cell-based
Outline: (§8)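 Strain 427 at 2x10^6/mL in triplicate with 3.1 µM test compound, with or without 10 or 100 µM deferoxamine or bipyridine; 1% DMSO control. After 40 min at 37 °C/5% CO2, PhenGreen SK diacetate added at 10 µM for 20 min more. Cells diluted in PBS/1% glucose and probe fluorescence (ex 488 nm) read by flow cytometry; mean ± SD (n=3).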

[16] = tested on: Trypanosoma brucei brucei; assay: Antitrypanosomal activity against Trypanosoma brucei brucei 427 bloodstream forms assessed as induction of membrane damage at 77.5 to 310 nM by propidium iodide dye based flow cytometry; format: functional; conditions: TDE = time-dependent effect; outline: as §6
[17] = tested on: Trypanosoma brucei brucei; assay: Antitrypanosomal activity against Trypanosoma brucei brucei 427 bloodstream forms assessed as induction of membrane damage at 155 nM after 2 to 4 hrs by propidium iodide dye based flow cytometry; format: functional; outline: as §6
[18] = tested on: Trypanosoma brucei brucei; assay: Antitrypanosomal activity against Trypanosoma brucei brucei 427 bloodstream forms assessed as increase in intracellular free iron level at 3.1 uM co-incubated with bipyridine for 1 hr by PhenGreen SK diacetate reagent based flow cytometry
[19] = tested on: Trypanosoma brucei brucei; assay: Antitrypanosomal activity against Trypanosoma brucei brucei 427 bloodstream forms assessed as decrease in parasite levels with discrete lysosomal signal at 0.31 uM preincubated for 30 mins followed by addition of Lysotracker red DND-99 further incubated for 30 mins and measured by epifluorescence microscopy relative to control; format: functional
[20] = tested on: Trypanosoma brucei brucei; assay: Antitrypanosomal activity against Trypanosoma brucei brucei 427 bloodstream forms infected CHO-K1 cells expressing redox biosensor hGrx-roGFP2 assessed as induction of hGrx-roGFP2 oxidation at 77.5 to 310 nM after 1 hr by flow cytometric method; format: functional; outline: as §2
[21] = tested on: Trypanosoma brucei brucei; assay: Antitrypanosomal activity against Trypanosoma brucei brucei 427 bloodstream forms infected CHO-K1 cells expressing redox biosensor rxYFP assessed as induction of rxYFP oxidation at 1 to 10 uM after 1 hr by propidium iodide based flow cytometry relative to control; format: functional; outline: as §4
[22] = tested on: Trypanosoma brucei brucei; assay: Antitrypanosomal activity against Trypanosoma brucei brucei 427 bloodstream forms assessed as increase in intracellular free iron level at 3.1 uM after 1 hr by PhenGreen SK diacetate reagent based flow cytometry; format: functional; outline: as §8
[23] = tested on: Trypanosoma brucei brucei; assay: as §7, with “nM parasite preincubated with 125 to 500 uM DFO for 3 hrs followed by test compound addition measured” for “nM”, “after 3” for “after 2”; format: functional
Outline: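 Strain 427 at 1x10^6/mL in triplicate at 37 °C. Arm A: 0.31 µM test compound with 100 µM DFO or bipyridine for 2 h. Arm B: DFO at 125–500 µM for 3 h, then 0.31 µM test compound for a further 3 h. Membrane integrity read by PI staining and flow cytometry; mean ± SD (n=3).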

[24] = tested on: Trypanosoma brucei brucei; assay: as §3, with “10 uM” for “1 mM”; format: functional; outline: as §4
[25] = tested on: Trypanosoma brucei brucei; assay: Antitrypanosomal activity against Trypanosoma brucei brucei 427 bloodstream forms assessed as induction of membrane damage at 310 nM after 3 hrs by propidium iodide dye based flow cytometry relative to control; format: functional
[26] = tested on: Trypanosoma brucei brucei; assay: as §5, with “77.5 to 310 nM” for “1 mM”; format: functional; outline: as §2

| SMILES | Activity [1] [%] | Activity (Leishmania infantum) [%] | Activity (Trypanosoma cruzi) [%] | selectivity ratio [2] | EC50 [3] [µM] | further results |
| --- | --- | --- | --- | --- | --- | --- |
| CCOC(=O)c1csc(NC(=O)c2csc(NC(=O)c3csc(C)n3)n2)n1 | 112 | 110 | 102 | 10.5 | 5 | – |
| CC1=CC(=O)c2ccccc2C1=O [MENADIONE] | – | – | – | – | – | Activity [4]: 21%; Activity [5]: inactive; Activity [6]: inactive; Activity [7]: 70% |
| CCOC(=O)c1csc(NC(=O)c2csc(NC(=O)c3csc(NC(C)=O)n3)n2)n1 | 93.7 | 105 | 96.3 | 29.1 | 5.4 | – |
| CCOC(=O)c1csc(NC(=O)c2csc(N)n2)n1 | 111 | 89.5 | 97.5 | – | – | inhibition of growth at 5 µM [8]: 25.6% |
| CC1CS(=O)(=O)CCN1/N=C/c1ccc([N+](=O)[O-])o1 (stereo not drawn) [NIFURTIMOX] | – | – | – | 10 | 15 | – |
| O[C@H](CS)[C@H](O)CS | – | – | – | – | – | Activity [4]: inactive |
| CC(C)(C)OC(=O)Nc1nc(C(=O)Nc2nc(C(=O)O)cs2)cs1 | 100 | 89.9 | 105 | – | – | inhibition of growth at 5 µM [8]: 10.8% |
| CC(=O)Nc1nc(C(=O)Nc2nc(C(=O)O)cs2)cs1 | 108 | 102 | 99 | – | – | inhibition of growth at 5 µM [8]: 20% |
| CNCCNC(=O)CN1C(=O)Cc2c([nH]c3ccc(Br)cc23)-c2ccc(Cl)cc21 | 49.4 | 57.1 | – | – | – | – |
| CC(=O)Nc1nc(C(=O)Nc2nc(C(=O)Nc3nc(C(=O)O)cs3)cs2)cs1 | 103 | 83.6 | 102 | – | – | Activity [9]: inactive; growth inhibition (GI) [8]: inactive |
| CCOC(=O)c1csc(NC(=O)c2csc(NC(=O)OC(C)(C)C)n2)n1 | 111 | 102 | 96.4 | 3.5 | 13.7 | – |
| CCOC(=O)c1csc(NC(=O)c2csc(NC(=O)c3csc(N)n3)n2)n1 | 100 | 99.8 | 96.2 | 19.6 | 5.5 | – |
| OO [HYDROGEN PEROXIDE] | – | – | – | – | – | Activity [5]: inactive; Activity [7]: 25% |
| CC(C)(C)OC(=O)Nc1nc(C(=O)Nc2nc(C(=O)Nc3nc(C(=O)O)cs3)cs2)cs1 | 112 | 116 | 112 | – | – | inhibition of growth at 5 µM [8]: 22.7% |
| O=c1[nH]c2cc3no[n+]([O-])c3cc2[nH]1 | – | – | 64.9 | – | – | – |
| CCOC(=O)c1csc(NC(=O)c2csc(NC(C)=O)n2)n1 | 102 | 82.8 | 98.1 | 7.4 | 9.6 | – |
| CCOC(=O)c1csc(NC(=O)c2csc(C)n2)n1 | 95.2 | 98.5 | 99.7 | – | – | growth inhibition (GI) [8]: inactive |
| CCOC(=O)c1csc(NC(=O)c2csc(NC(=O)c3csc(NC(=O)OC(C)(C)C)n3)n2)n1 | 120 | 106 | 126 | 16.5 | 0.31 | Activity [10]: inactive; Activity [11]: 10%; Activity [12]: 47%; Activity [13]: 87%; Activity [14]: 80 - 90%; Activity [15]: inactive; Activity [16]: Tde; Activity [17]: Active; Activity [18]: inactive; fold change (FC) [19]: >3; Activity [20]: 10%; Activity [21]: 10%; Activity [22]: 50%; Activity [23]: 40 - 67%; Activity [24]: inactive; Activity [25]: 80%; Activity [26]: inactive |
| Cc1nc(C(=O)Nc2nc(C(=O)O)cs2)cs1 | 96.6 | 102 | 104 | – | – | inhibition of growth at 5 µM [8]: 8.1% |
